In brackets after ≈: the same amount, converted by molar mass. Read-outs that look alike come from different tables or passages of the source.
Assays:
O=C(O)c1cccc(O)c1 = experiment: purified protein, by the assay type; conditions: other: 25°C, pH 7.8, the other substrates fixed and saturating
O=C(O)c1cccc(O)c1O = experiment: purified protein, by the assay type; conditions: other: 25°C, pH 7.8, the other substrates fixed and saturating
Nc1ccc(C(=O)O)c(O)c1 = experiment: purified protein, by the assay type; conditions: other: 25°C, pH 7.8, the other substrates fixed and saturating
[1] = target: EntE (dihydroxybenzoate-AMP ligase) (Escherichia coli, UniProt P10378); conditions: for Km / kcat: pH 7.8
EntE (dihydroxybenzoate-AMP ligase), sequence (P10378 whole entry): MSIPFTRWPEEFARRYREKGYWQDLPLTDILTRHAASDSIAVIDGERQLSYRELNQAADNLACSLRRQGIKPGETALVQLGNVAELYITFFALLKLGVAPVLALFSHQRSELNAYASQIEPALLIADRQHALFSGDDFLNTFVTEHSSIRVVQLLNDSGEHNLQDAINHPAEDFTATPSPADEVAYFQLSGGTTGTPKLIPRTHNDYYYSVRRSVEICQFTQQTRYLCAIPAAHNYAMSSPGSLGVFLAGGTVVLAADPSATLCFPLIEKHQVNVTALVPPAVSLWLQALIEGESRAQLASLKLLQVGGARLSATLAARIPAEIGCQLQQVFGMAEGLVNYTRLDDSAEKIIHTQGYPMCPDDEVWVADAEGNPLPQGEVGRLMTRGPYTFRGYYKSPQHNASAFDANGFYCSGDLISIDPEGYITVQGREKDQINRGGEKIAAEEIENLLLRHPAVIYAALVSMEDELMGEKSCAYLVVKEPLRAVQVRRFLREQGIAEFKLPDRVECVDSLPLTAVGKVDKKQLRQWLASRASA

EntE [2] = target: T1, EntE (Escherichia coli, UniProt P10378); experiment: Dead-end inhibition of EntE by AMPCPP, coupled assay; assay type: biochemical; conditions: holo-EntB-ArCP 4 μM
T1 sequence (P10378 whole entry): as above

EntE [3] = target: T1, EntE; experiment: ITC of Sal-AMS and DHB-AMS with EntE; assay type: binding
EntE [4] = target: T1, EntE; assay type: biochemical
Outline: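 Stopped-flow coupled assay (myokinase/pyruvate kinase/LDH, NADH at 340 nm) in 100 mM HEPES pH 7.8, 10 mM MgCl2, 25°C. […] Bisubstrate adenylate analogues were varied. Equal volumes were mixed with 16 nM EntE and followed for 4 min. The first 20 s were discarded. Five traces were averaged per concentration and fitted to a slow-onset equation; kobs was plotted against inhibitor concentration.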

EntE [5] = target: T1, EntE; conditions: competitive ligand in displacement ITC; cited from earlier work
EntE [6] = target: T1, EntE; experiment: ITC of DHB binding to free EntE
Outline: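 DHB binding was run by ITC at 25°C in 50 mM HEPES pH 7.8, 10 mM MgCl2. EntE was dialysed against this buffer and ligand was prepared in the dialysate. EntE concentration came from ε280 = 58 790 M⁻¹ cm⁻¹ and DHB by weight. 50 μM EntE in the cell; 1 mM DHB injected 5 μL every 230 s.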

M. tuberculosis = conditions: cited from earlier work
[7] = 25°C, the other substrates fixed and saturating

With “EntE (dihydroxybenzoate-AMP ligase) (Escherichia coli K-12)” the Km (O=C(O)c1cccc(O)c1) was 70 ± 8 µM, the kcat (O=C(O)c1cccc(O)c1) was 0.3 ± 0.01 s⁻¹ and the kcat/Km (O=C(O)c1cccc(O)c1) was 4600 M⁻¹ s⁻¹. The Km (O=C(O)c1cccc(O)c1O) was 2.5 ± 0.3 µM, the kcat/Km (O=C(O)c1cccc(O)c1O) was 880000 M⁻¹ s⁻¹ and the Km (Nc1ccc(C(=O)O)c(O)c1) was 3100 ± 300 µM.

For `Nc1ccc(C(=O)O)cc1` [4-aminobenzoic acid], the “substrate activity for the EntE reaction” value ([1]; tested as substrate in the coupled assay) was “no activity was observed”.

With `Nc1ncnc2c1ncn2C1OC(COP(=O)(O)CP(=O)(O)OP(=O)(O)O)C(O)C1O` (stereo not drawn) [AMPCPP, α, β-methyleneadenosine 5′-triphosphate] the “inhibition pattern versus ATP” value (EntE [2]; varied ATP, saturating DHB (80 μM)) was “competitive inhibition” and the “inhibition pattern versus DHB” value (EntE [2]; varied DHB, saturating ATP (5 mM)) was “uncompetitive inhibition”.

For `Nc1ncnc2c1ncn2[C@@H]1O[C@H](COS(=O)(=O)NC(=O)c2cccc(O)c2O)[C@@H](O)[C@H]1O` [DHB-AMS, 5′-O-[N-(2,3-dihydroxybenzoyl)sulfamoyl]adenosine], the TΔS (EntE [3]; 293 K, calculated from eq 11) was -0.4 kcal/mol, the “−ΔG” value (EntE [3]; 293 K, calculated from eq 11) was 15.0 kcal/mol and the “fold lower KD than Sal-AMS” value (EntE [3]; ITC) was 10 fold. The Kd (EntE [3]; KA, displacement ITC with 200 mM salicylic acid, 293 K, pH 8.0) was 0.00627 nM, the Kd (EntE [3]; KD, displacement ITC with salicylic acid, KD = 1/KA, 20°C) was 0.0075 nM and the “n (number of binding sites per monomer)” value (EntE [3]; displacement ITC) was 1.12 ± 0.03. For the same molecule, the “−ΔH” value (EntE [3]; stoichiometric titration at high c, 293 K) was 15.4 kcal/mol, the Ki (EntE [4]) was 3.8 nM and the type of inhibition (EntE [4]; time-courses of product formation) was “slow-onset tight-binding inhibitors”.

For `O=C(O)c1ccccc1O` [salicylic acid], the Km [1, 7] is listed as 70 ± 4 µM, the kcat [1] is listed as 0.8 ± 0.1 s⁻¹ and the “KA^B” value (EntE [5]) is listed as 4740 M⁻¹.

`O=C(O)c1cccc(O)c1O` [DHB, 2,3-dihydroxybenzoic acid] gave a Kd (EntE [6]) of 8700 nM, a n (EntE [6]; one-set of sites model) of 0.824 ± 0.00512 and a KA (EntE [6]; one-set of sites model, 25°C) of 115000 ± 2800 M⁻¹. For the same molecule, the ΔH (EntE [6]; one-set of sites model, 25°C) was -16.5 ± 0.14 kcal/mol and the ΔS (EntE [6]; one-set of sites model, 25°C) was −32.2 cal mol^−1 K ^−1.

In the case of `CC(C)(CO)[C@@H](O)C(=O)NCCC(=O)NCCS` [D-pantetheine], the Km [1, 7] is reported as 34200 ± 2000 µM and the kcat [1, 7] is reported as 0.9 ± 0.1 s⁻¹.

For `NNC(=O)c1ccncc1` [isoniazid], the MIC99 (M. tuberculosis) is listed as 0.18 µM (≈ 0.0247 µg/mL).

Source: publication PMC2860672 (Biochemistry, 2010)
